Experimental data published in ChEMBL document CHEMBL1141651, “Discovery of a potent, selective, and orally active proteasome inhibitor for the treatment of cancer” (J Med Chem, 2008).
Active and inactive are the calls of the source. The calls are words filed in the database; no cut-off is given here.

What was measured:
[1] = Metabolic stability in mouse liver microsomes; type: ADME, Microsome
[2] = Protein binding in mouse plasma; type: ADME, cell-free; details: read-out: PPB (converted)
[3] = target: Neprilysin (Homo sapiens) (UniProt P08473); test: Inhibition of human NEP at 10 uM
[4] = AUC (0 to infinity) in CD1 mouse at 4 mg/kg, iv; type: ADME, organism-based; design: time infinity, dose 4 mg/kg, route intravenous; details: plasma
Outline: (§1)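 CD-1 mice received a single dose by the iv or oral route. AUC from 0 to infinity was reported with terminal half-life, Vss, clearance and absolute oral bioavailability.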

[5] = Inhibition of chymotrypsin-like activity of human erythrocyte 20S proteasome
Outline: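 Isolated 20S proteasome purified from human erythrocytes was tested in a fluorimetric kinetic assay of chymotrypsin-like activity. Potency is reported as IC50.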

[6] = target: Cytochrome P450 1A2 (Homo sapiens, UniProt P05177); test: Inhibition of human recombinant CYP1A2 upto 30 uM; type: ADME; details: recombinant enzyme
Sequence of Cytochrome P450 1A2 (P05177 whole entry, canonical isoform): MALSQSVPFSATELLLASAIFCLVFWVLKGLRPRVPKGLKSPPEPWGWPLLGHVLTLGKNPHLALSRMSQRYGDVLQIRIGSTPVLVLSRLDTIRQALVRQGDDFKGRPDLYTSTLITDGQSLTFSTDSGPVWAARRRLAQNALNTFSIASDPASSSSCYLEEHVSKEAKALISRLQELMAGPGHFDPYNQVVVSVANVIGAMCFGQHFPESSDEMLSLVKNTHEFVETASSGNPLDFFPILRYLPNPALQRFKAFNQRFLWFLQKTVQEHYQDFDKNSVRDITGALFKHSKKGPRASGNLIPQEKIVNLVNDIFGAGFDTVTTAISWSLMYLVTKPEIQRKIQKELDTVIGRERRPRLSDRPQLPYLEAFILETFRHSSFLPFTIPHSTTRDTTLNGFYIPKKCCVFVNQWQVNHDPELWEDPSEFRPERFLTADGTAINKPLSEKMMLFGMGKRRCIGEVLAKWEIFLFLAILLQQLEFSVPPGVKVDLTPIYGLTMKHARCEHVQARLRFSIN
Outline: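 Recombinant human cytochrome P-450 isoforms were tested with fluorescent P-450 substrates, at test concentrations up to 30 µM.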

[7] = target: Cytochrome P450 3A4 (Homo sapiens, UniProt P08684); test: Inhibition of human recombinant CYP3A4; type: ADME
[8] = Metabolic stability in rat liver microsomes; type: ADME, Microsome
[9] = target: Cathepsin E (Homo sapiens) (UniProt P14091); test: Inhibition of human cathepsin E at 10 uM
[10] = species on record: Homo sapiens; test: Inhibition of human tryptase at 10 uM
[11] = target: Dipeptidyl peptidase 1 (Bos taurus) (UniProt Q3ZCJ8); test: Inhibition of bovine cathepsin C at 10 uM
Sequence of Dipeptidyl peptidase 1 (Bos taurus) (Q3ZCJ8 25-134 limits assumed): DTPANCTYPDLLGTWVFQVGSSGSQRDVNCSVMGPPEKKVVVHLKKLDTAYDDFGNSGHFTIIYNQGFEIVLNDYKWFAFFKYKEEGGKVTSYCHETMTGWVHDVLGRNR
Sequence of Dipeptidyl peptidase 1 (Bos taurus) (Q3ZCJ8 231-394 limits assumed): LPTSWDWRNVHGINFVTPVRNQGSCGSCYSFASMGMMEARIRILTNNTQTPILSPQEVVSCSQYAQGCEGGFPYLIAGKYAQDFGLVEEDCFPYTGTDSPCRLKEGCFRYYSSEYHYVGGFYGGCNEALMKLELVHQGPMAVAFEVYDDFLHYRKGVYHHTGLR
Sequence of Dipeptidyl peptidase 1 (Bos taurus) (Q3ZCJ8 395-463 limits assumed): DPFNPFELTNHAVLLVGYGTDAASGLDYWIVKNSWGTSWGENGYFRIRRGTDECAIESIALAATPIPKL

[12] = target: Cathepsin S (Homo sapiens) (UniProt P25774); test: Inhibition of human cathepsin S at 10 uM
Sequence of Cathepsin S (Homo sapiens) (P25774 115-331 limits assumed): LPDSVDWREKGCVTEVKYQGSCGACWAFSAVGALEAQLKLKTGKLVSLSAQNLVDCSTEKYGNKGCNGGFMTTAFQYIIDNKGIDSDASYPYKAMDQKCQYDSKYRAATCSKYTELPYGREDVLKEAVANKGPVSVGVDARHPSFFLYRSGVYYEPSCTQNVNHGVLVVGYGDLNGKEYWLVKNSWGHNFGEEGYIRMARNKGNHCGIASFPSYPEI

[13] = target: Plasminogen (Homo sapiens) (UniProt P00747); test: Inhibition of human plasmin at 10 uM
Sequence of Plasminogen (Homo sapiens) (P00747 97-580 limits assumed): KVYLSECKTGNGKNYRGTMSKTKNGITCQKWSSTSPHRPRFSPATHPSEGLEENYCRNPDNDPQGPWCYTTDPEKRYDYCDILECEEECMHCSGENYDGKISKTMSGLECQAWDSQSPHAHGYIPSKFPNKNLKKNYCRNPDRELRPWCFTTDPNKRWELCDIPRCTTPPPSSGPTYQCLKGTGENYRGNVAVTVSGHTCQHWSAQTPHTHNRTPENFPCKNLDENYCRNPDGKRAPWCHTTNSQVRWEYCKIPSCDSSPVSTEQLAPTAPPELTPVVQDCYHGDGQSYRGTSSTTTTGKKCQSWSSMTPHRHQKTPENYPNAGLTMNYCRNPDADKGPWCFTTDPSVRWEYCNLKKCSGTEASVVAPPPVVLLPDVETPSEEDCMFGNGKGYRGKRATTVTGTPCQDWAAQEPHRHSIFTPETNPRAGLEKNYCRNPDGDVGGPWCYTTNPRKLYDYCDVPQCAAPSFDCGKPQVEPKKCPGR
Sequence of Plasminogen (Homo sapiens) (P00747 581-810 limits assumed): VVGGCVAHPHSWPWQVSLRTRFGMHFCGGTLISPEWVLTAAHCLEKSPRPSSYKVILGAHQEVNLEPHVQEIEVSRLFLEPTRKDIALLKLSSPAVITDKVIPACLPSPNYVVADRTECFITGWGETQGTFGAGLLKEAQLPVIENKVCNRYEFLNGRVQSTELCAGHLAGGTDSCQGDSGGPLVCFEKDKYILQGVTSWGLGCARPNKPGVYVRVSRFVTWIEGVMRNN

[14] = target: Pro-cathepsin H (Homo sapiens) (UniProt P09668); test: Inhibition of human cathepsin H at 10 uM
[15] = Protein binding in rat plasma; type: ADME, cell-free; details: read-out: PPB (converted)
[16] = Clearance in CD1 mouse at 4 mg/kg, iv; type: ADME, organism-based; design: dose 4 mg/kg, route intravenous; details: in vivo
Outline: (§2)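 Female Sprague–Dawley rats and CD-1 mice each received a single iv or oral (po) dose. Terminal half-life and systemic clearance were estimated from plasma exposure over time, alongside AUC0→∞, Vss and absolute oral bioavailability.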

[17] = target: Cytochrome P450 2C9 (Homo sapiens, UniProt P11712); test: Inhibition of human recombinant CYP2C9 upto 30 uM; type: ADME; details: recombinant enzyme
Sequence of Cytochrome P450 2C9 (P11712 whole entry, canonical isoform): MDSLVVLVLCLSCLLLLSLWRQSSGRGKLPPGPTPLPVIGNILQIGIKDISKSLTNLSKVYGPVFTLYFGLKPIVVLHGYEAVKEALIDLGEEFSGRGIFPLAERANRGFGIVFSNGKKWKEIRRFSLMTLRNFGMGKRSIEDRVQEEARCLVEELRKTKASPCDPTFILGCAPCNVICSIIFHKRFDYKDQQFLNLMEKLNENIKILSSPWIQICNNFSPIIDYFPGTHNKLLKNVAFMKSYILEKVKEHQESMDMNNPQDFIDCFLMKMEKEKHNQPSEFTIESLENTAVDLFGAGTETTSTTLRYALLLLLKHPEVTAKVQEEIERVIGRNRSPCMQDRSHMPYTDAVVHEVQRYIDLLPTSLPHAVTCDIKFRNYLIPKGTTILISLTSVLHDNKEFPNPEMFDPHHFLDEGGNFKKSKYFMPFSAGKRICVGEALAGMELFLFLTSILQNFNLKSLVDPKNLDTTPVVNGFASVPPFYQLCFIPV
Outline: (§3)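 Recombinant human P-450 isoforms (1A2, 2C9, 2C19, 2D6) with fluorescent P-450 substrates; tested at concentrations up to 30 µM to gauge inhibition.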

[18] = target: Endothelin-converting enzyme 1 (Homo sapiens) (UniProt P42892); test: Inhibition of human ECE1 at 10 uM
[19] = target: Prothrombin (Homo sapiens) (UniProt P00734); test: Inhibition of human thrombin at 10 uM
[20] = target: Caspase-8 (Homo sapiens) (UniProt Q14790); test: Inhibition of human caspase 8 at 10 uM
Sequence of Caspase-8 (Homo sapiens) (Q14790 217-374 limits assumed): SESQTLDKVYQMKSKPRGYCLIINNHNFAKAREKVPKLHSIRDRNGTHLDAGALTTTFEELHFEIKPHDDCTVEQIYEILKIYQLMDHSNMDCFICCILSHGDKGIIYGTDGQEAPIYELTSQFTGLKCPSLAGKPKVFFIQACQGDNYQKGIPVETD
Sequence of Caspase-8 (Homo sapiens) (Q14790 385-479 limits assumed): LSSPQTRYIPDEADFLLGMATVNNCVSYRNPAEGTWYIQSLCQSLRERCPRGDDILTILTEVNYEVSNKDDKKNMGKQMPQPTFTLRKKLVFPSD

[21] = target: 72 kDa type IV collagenase (Homo sapiens) (UniProt P08253); test: Inhibition of human MMP2 at 10 uM
Sequence of 72 kDa type IV collagenase (Homo sapiens) (P08253 110-660 limits assumed): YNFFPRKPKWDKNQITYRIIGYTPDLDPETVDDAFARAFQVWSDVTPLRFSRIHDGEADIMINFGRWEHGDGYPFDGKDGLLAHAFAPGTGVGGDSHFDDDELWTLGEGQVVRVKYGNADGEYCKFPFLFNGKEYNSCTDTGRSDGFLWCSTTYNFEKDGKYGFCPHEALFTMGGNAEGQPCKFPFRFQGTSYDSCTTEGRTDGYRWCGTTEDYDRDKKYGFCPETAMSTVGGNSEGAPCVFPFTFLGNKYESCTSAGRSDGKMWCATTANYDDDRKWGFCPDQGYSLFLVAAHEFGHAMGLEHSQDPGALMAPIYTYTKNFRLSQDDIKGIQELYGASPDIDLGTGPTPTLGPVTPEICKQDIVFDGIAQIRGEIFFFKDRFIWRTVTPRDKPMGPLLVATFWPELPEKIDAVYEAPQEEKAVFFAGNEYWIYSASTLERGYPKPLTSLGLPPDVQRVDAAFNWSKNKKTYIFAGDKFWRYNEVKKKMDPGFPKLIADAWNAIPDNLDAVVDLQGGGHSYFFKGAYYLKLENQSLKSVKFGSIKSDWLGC

[22] = AUC (0 to infinity) in Sprague-Dawley rat at 0.8 mg/kg, po; type: ADME, organism-based; design: dose 0.8 mg/kg, route oral, time infinity; details: plasma
Outline: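 Female Sprague–Dawley rats received a single dose by the iv or oral route. AUC from 0 to infinity was reported alongside terminal half-life, Vss, clearance and absolute oral bioavailability.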

[23] = target: Matrilysin (Homo sapiens) (UniProt P09237); test: Inhibition of human MMP7 at 10 uM
[24] = target: Neutrophil elastase (Homo sapiens) (UniProt P08246); test: Inhibition of human neutrophil elastase 2 at 10 uM
[25] = test system: A2780; test: Cytotoxicity against human A2780 cells; type: functional, cell-based
Outline: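 Antiproliferative activity was measured in A2780 ovarian carcinoma cells with a standard colorimetric assay of cell proliferation and viability. Results are expressed as IC50.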

[26] = Volume of distribution at steady state in CD1 mouse at 4 mg/kg, iv; type: ADME, organism-based; design: dose 4 mg/kg, route intravenous; details: in vivo, read-out: Vdss
Outline: (§4)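 Single-dose pharmacokinetics after iv or oral administration in female Sprague–Dawley rats and in CD-1 mice; plasma exposure (AUC0–∞) used to derive steady-state volume of distribution, clearance, terminal half-life and absolute oral bioavailability.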

[27] = target: Caspase-3 (Homo sapiens) (UniProt P42574); test: Inhibition of human caspase 3 at 10 uM
Sequence of Caspase-3 (Homo sapiens) (P42574 29-175 limits assumed): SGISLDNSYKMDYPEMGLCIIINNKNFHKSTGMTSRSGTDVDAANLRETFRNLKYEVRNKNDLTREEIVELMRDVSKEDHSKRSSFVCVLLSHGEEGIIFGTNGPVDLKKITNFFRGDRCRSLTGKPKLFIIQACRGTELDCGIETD
Sequence of Caspase-3 (Homo sapiens) (P42574 176-277 limits assumed): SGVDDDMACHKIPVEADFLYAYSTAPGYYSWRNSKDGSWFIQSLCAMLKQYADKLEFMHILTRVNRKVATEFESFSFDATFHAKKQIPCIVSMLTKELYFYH

[28] = Oral bioavailability in Sprague-Dawley rat at 0.8 mg/kg; type: ADME, organism-based; details: in vivo
Outline: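 Female Sprague-Dawley rats given a single iv dose (0.2 mg/kg) and a single oral dose (0.8 mg/kg). Plasma AUC0-∞ was determined, and absolute oral bioavailability F (%) was derived by comparing oral with iv exposure.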

[29] = target: Dipeptidyl peptidase 4 (Homo sapiens) (UniProt P27487); test: Inhibition of human DPP4 at 10 uM
[30] = target: Plasma kallikrein (Homo sapiens) (UniProt P03952); test: Inhibition of human plasma kallikrein at 10 uM
Sequence of Plasma kallikrein (Homo sapiens) (P03952 20-390 limits assumed): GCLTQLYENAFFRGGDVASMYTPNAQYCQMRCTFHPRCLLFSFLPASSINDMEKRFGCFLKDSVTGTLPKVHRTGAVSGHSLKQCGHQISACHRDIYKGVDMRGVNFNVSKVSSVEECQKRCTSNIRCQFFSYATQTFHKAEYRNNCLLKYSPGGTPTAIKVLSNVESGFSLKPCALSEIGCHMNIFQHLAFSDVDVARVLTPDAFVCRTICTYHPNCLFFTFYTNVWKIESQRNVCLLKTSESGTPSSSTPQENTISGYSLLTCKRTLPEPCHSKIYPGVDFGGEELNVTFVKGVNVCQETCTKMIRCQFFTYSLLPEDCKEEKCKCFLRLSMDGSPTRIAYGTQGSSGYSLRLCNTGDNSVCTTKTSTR
Sequence of Plasma kallikrein (Homo sapiens) (P03952 391-638 limits assumed): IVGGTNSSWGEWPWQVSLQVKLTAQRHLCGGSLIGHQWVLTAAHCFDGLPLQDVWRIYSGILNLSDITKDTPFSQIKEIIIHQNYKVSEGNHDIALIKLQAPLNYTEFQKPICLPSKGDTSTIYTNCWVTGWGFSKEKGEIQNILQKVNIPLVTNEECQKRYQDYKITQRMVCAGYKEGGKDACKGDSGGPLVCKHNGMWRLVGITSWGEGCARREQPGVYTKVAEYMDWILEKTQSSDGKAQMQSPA

[31] = Oral bioavailability in CD1 mouse at 10 mg/kg; type: ADME, organism-based; details: in vivo
Outline: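 CD-1 mice given a single iv dose (4 mg/kg) and a single oral (po) dose (10 mg/kg). Plasma AUC0-∞ was measured, and absolute oral bioavailability F (%) was calculated from the oral versus iv exposure.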

[32] = Inhibition of bacterial prolyl oligopeptidase at 10 uM
[33] = test system: Mus musculus; test: Inhibition of 20S proteasome beta5beta1 subunit binding in human RPMI 8226 cells xenografted mouse; type: functional, organism-based
[34] = target: Cathepsin G (Homo sapiens) (UniProt P08311); test: Inhibition of human cathepsin G at 10 uM
Sequence of Cathepsin G (Homo sapiens) (P08311 whole entry): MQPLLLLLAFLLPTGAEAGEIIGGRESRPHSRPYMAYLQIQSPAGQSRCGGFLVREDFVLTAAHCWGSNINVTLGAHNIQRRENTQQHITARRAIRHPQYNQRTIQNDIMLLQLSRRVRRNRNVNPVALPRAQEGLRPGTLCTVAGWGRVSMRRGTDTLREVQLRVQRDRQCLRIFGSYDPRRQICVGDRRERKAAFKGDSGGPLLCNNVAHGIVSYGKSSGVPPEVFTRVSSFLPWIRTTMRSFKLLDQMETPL

[35] = target: Caspase-2 (Homo sapiens) (UniProt P42575); test: Inhibition of human caspase 2 at 10 uM
Sequence of Caspase-2 (Homo sapiens) (P42575 170-325 limits assumed): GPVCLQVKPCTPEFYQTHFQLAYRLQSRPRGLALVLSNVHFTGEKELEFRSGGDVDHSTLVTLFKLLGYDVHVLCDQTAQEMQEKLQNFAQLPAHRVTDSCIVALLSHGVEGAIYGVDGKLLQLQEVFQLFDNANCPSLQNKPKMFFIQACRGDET
Sequence of Caspase-2 (Homo sapiens) (P42575 334-452 limits assumed): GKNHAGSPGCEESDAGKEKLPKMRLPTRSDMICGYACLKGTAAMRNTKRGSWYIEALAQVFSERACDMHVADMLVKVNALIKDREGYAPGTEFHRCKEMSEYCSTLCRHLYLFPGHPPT

[36] = target: Neutrophil collagenase (Homo sapiens) (UniProt P22894); test: Inhibition of human MMP8 at 10 uM
[37] = target: Neutrophil elastase (Homo sapiens, UniProt P08246); test: Inhibition of human neutrophil elastase 2
[38] = Half life in Sprague-Dawley rat at 0.2 mg/kg, iv; type: ADME, organism-based; design: dose 0.2 mg/kg, route intravenous; details: in vivo; outline: as §2
[39] = target: Chymase (Homo sapiens) (UniProt P23946); test: Inhibition of human chymase at 10 uM
Sequence of Chymase (Homo sapiens) (P23946 whole entry): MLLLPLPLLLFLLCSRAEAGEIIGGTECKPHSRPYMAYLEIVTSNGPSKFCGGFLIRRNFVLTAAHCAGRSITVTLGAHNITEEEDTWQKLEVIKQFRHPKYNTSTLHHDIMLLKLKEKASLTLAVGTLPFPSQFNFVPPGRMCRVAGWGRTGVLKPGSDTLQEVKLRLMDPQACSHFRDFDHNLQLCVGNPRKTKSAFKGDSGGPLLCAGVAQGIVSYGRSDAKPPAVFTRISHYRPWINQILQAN

[40] = Volume of distribution at steady state in Sprague-Dawley rat at 0.2 mg/kg, iv; type: ADME, organism-based; design: dose 0.2 mg/kg, route intravenous; details: in vivo, read-out: Vdss; outline: as §4
[41] = target: Cytochrome P450 2D6 (Homo sapiens, UniProt P10635); test: Inhibition of human recombinant CYP2D6 upto 30 uM; type: ADME; details: recombinant enzyme; outline: as §3
[42] = AUC (0 to infinity) in CD1 mouse at 10 mg/kg, po; type: ADME, organism-based; design: time infinity, dose 10 mg/kg, route oral; details: plasma; outline: as §1
[43] = target: Cathepsin D (Homo sapiens) (UniProt P07339); test: Inhibition of human cathepsin D at 10 uM
[44] = Inhibition of chymotrypsin-like activity of human 20S proteasome in Molt4 cells; type: cell-based; details: molt-4
Outline: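 Intact human leukemia Molt-4 cells were given the cell-permeable fluorogenic chymotrypsin-like substrate MeOSuc-FLF-AFC, so the read-out also reflects inhibitor cell permeability. Potency is reported as EC50.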

[45] = Protein binding in dog plasma; type: ADME, cell-free, Canis lupus familiaris; details: read-out: PPB (converted)

## CC(C)C[C@H](NC(=O)[C@@H](NC(=O)c1cccc(-c2ccccc2)n1)[C@@H](C)O)B(O)O [DELANZOMIB]
[1]
  half-life: > 40 min
[2]
  fraction unbound: 0.001
[3]
  inhibition: 12%
[4]
  AUC(0-inf): 2910 ng·h/mL
[5]
  IC50: 3.8 nM
[6]
  Activity: Not Active
[7]
  IC50: 3500 nM
[8]
  half-life: 15 min
[9]
  inhibition: -3%
[10]
  inhibition: -3%
[11]
  inhibition: -8%
[12]
  inhibition: 12%
[13]
  inhibition: -1%
[14]
  inhibition: 6%
[15]
  fraction unbound: 0.001
[16]
  clearance: 23.3 mL/min/kg
[17]
  Activity: Not Active
[18]
  inhibition: 21%
[19]
  inhibition: 12%
[20]
  inhibition: -2%
[21]
  inhibition: -5%
[22]
  AUC(0-inf): 2200 ng·h/mL
[23]
  inhibition: -3%
[24]
  inhibition: 72%
[25]
  IC50: 13.7 nM
[26]
  Vd: 10.3 L/kg
[27]
  inhibition: 2%
[28]
  bioavailability: 54%
[29]
  inhibition: -5%
[30]
  inhibition: 0%
[31]
  bioavailability: 39%
[32]
  inhibition: 13%
[33]
  Activity: inactive
[34]
  inhibition: 86%
[35]
  inhibition: 1%
[36]
  inhibition: -1%
[37]
  IC50: 3550 nM
[38]
  half-life: 71 h
[39]
  inhibition: 80%
[40]
  Vd: 18.1 L/kg
[41]
  Activity: Not Active
[42]
  AUC(0-inf): 2850 ng·h/mL
[43]
  inhibition: 1%
[44]
  EC50: 13.5 nM
[45]
  fraction unbound: 0.001
